Where “and” joins values, the source holds several entries; their conditions need not be identical. Equal entries are not always repeated. Where two headings read alike, the source gives them in different places.
Key:
[1] = tested on: heteromeric RETα+β channels; type: biochemical, bovine; conditions: 10 μM L-cis diltiazem, saturating (2 mM) cGMP
[2] = target: hybrid OLFα+RETβ channels (UniProt Q00195+Q28181); type: biochemical; conditions: for block of channels by L-cis diltiazem: 10 μM L-cis diltiazem
Outline: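 Xenopus oocytes were co-injected with olfactory α and rod β subunit mRNAs. Inside-out patches were recorded at 21–24°C in standard patch solution (115 mM NaCl, 5 EGTA, 1 EDTA, 5 HEPES, pH 7.5), held at −75 mV. Rod β incorporation was checked by applying 10 μM l-cis diltiazem. Currents were normalised to Imax at 2 mM cGMP.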

native rod CNG channels = assay: Inside-out patch recording of native rod CNG channels from rod outer segments; type: biochemical, tiger salamanders (Ambystoma tigrinum); conditions: for effect on the kinetics, cGMP sensitivity, or maximal current: in the absence of genistein
Outline: (§1)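 Dark-adapted (1 h) tiger salamanders were anaesthetised in ice-cold […] (1 g/liter, 20 min). Retinas were triturated under dim red light, and inside-out patches were excised from rod or cone outer segments. Pipettes were 3–5 MΩ (115 mM NaCl, 5 EGTA, 1 EDTA, 5 HEPES, pH 7.5). Held at −75 mV; currents normalised to 2 mM cGMP Imax. Closed channels were pre-exposed 1 min to test compound, then given 2 mM cGMP. Ki from modified Hill fit.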

[3] = target: heteromeric RETα+β channels (Bos taurus, UniProt Q00194); type: biochemical, bovine
[4] = tested on: native olfactory CNG channels; type: biochemical, tiger salamanders
Outline: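 Olfactory epithelium from land-phase tiger salamanders was digested with papain for 18–22 min at 21°C, washed 10 min in ice-cold solution and triturated to single neurons. Excised patches used 10–20 MΩ pipettes. Held at −75 mV; currents normalised to 2 mM cGMP Imax; mean ± SEM.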

[5] = target: T1, heteromeric OLFα+β channels (Rattus norvegicus, UniProt Q00195+Q64359); type: biochemical; conditions: closed and fully activated channels
T1 sequence (Q00195 1-664): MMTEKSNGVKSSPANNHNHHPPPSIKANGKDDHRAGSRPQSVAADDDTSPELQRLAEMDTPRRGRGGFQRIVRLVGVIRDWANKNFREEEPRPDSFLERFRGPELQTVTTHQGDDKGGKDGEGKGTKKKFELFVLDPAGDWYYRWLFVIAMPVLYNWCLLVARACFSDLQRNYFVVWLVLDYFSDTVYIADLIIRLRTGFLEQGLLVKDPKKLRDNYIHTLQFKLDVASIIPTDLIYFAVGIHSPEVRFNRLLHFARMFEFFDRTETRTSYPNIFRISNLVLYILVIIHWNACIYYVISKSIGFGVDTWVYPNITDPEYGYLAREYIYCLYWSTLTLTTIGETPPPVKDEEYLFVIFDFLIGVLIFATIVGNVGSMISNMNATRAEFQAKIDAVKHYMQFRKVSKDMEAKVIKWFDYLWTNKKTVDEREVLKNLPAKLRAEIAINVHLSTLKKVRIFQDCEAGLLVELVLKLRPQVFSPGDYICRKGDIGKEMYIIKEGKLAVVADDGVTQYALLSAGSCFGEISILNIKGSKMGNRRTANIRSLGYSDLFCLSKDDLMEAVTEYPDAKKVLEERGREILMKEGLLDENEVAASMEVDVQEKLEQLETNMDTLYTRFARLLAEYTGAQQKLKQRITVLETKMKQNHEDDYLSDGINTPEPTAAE
T1 sequence (Q64359 1-575): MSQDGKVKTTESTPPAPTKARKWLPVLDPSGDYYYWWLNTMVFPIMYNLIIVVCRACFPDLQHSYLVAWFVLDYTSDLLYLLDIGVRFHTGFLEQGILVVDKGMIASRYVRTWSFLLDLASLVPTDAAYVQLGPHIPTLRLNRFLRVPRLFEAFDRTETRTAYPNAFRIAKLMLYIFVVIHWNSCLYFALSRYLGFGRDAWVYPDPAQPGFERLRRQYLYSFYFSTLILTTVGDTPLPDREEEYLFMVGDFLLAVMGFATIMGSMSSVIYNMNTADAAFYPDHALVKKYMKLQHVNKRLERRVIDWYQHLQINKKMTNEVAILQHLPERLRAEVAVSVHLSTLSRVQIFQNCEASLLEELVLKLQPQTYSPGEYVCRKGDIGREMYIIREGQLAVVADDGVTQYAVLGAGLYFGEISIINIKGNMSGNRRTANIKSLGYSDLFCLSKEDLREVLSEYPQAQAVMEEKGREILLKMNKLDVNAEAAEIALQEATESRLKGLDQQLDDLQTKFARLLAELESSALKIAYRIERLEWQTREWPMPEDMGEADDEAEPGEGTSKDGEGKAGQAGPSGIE

native cone CNG channels = assay: Inside-out patch recording of native cone CNG channels from cone outer segments; type: biochemical, tiger salamanders (Ambystoma tigrinum)
Outline: as §1

[6] = target: T2, homomeric OLFα channels (rat olfactory CNG channels) (Rattus norvegicus, UniProt Q00195); type: biochemical; conditions: concentrations up to 500 μM
T2 sequence (Q00195 1-664): T1 sequence (Q00195 1-664)

[7] = target: T3, homomeric RETα channels (α subunits of the bovine rod photoreceptor CNG channel) (Bos taurus, UniProt Q00194); type: biochemical
T3 sequence (Q00194 1-690): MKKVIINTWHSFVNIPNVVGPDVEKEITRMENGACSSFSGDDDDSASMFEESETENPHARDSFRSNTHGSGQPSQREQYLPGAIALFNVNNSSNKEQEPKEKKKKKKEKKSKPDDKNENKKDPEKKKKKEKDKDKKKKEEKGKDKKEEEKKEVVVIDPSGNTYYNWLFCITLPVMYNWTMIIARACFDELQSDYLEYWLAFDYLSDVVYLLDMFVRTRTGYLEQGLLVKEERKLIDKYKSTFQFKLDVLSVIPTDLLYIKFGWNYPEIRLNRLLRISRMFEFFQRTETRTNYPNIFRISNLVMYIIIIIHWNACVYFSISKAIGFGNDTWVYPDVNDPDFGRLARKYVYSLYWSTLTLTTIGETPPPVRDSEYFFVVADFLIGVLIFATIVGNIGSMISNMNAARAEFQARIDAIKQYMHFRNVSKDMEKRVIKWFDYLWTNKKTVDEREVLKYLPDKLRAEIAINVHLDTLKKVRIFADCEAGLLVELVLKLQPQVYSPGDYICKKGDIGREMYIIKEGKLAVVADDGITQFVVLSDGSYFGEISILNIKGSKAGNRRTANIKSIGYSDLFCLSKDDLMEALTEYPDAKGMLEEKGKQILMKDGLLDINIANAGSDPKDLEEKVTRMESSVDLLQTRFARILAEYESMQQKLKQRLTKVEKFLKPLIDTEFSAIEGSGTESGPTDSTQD
Outline: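 Bovine rod CNG α-subunit cRNA was injected into Xenopus oocytes (50 nl at 1 ng/nl). After 2–7 d, vitelline membrane was removed. Inside-out patches were recorded at 21–24°C with 2–3 MΩ pipettes in standard patch solution (115 mM NaCl, 5 EGTA, 1 EDTA, 5 HEPES, pH 7.5), held at −75 mV. Perfusion switched in 50 ms. Test compound (DMSO stock) was applied before or after 2 mM cGMP. Ki and Hill coefficient from modified Hill fit.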

[8] = closed channels, saturating genistein (500 μM)
[9] = fully activated, saturating cGMP (2 mM)

heteromeric RETα+β channels (Bos taurus, UniProt Q00194), sequence (Q28181 whole entry partner, one chain of several): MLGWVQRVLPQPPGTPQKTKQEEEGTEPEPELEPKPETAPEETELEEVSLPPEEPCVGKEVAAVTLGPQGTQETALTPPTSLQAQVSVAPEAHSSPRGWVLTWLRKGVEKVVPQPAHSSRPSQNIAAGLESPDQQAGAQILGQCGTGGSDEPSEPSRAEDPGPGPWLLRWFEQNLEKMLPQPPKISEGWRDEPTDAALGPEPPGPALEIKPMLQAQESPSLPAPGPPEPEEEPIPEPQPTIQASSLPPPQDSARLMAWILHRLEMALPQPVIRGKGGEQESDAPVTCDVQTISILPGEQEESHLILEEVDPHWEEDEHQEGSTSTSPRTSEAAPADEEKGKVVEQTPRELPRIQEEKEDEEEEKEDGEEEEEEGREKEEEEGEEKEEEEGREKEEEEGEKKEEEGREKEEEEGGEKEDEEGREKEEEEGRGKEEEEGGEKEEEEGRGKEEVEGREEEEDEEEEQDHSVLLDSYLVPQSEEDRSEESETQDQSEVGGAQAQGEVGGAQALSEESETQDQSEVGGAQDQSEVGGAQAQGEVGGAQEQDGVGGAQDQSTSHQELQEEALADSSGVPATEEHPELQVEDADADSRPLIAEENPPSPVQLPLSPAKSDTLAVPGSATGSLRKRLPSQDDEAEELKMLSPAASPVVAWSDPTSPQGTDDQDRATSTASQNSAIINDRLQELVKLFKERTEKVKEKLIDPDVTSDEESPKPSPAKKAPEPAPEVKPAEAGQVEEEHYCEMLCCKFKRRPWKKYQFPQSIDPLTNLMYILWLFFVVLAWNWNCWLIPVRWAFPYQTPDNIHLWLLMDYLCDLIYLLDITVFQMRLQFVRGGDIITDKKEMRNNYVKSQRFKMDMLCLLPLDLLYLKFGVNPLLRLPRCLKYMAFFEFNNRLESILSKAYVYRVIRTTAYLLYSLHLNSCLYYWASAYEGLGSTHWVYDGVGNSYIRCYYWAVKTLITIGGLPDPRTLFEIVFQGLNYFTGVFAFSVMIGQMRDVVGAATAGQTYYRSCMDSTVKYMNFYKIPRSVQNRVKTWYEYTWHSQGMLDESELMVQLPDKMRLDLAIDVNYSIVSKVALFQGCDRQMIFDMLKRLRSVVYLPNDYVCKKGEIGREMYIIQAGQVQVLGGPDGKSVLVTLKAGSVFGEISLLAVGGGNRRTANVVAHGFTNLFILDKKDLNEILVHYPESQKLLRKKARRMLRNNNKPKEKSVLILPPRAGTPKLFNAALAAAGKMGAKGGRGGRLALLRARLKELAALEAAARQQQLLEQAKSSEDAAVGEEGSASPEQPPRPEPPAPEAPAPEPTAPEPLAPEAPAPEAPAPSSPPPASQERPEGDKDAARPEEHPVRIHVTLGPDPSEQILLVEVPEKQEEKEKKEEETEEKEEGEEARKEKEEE
hybrid OLFα+RETβ channels, sequence (Q28181 whole entry, one chain of several): as the sequence (Q28181 whole entry partner, one chain of several) above

**Q.** COc1ccc([C@H]2Sc3ccccc3N(CCN(C)C)C(=O)[C@H]2OC(C)=O)cc1 (relative stereo) [L-cis diltiazem] was tested. Which “inhibition of channels by L-cis diltiazem” value (from here on “inhibition of channels”) ([1]; RETα to RETβ mRNA ratio 1:5) did it give?
**A.** 50%

**Q.** What about the “inhibition of channels” value ([1]; RETα to RETβ mRNA ratio 1:8) of the same compound?
**A.** 78%

**Q.** And the “inhibition of channels” value ([1]; RETα to RETβ mRNA ratio 1:10)?
**A.** 80%

**Q.** What about the “block of channels by L-cis diltiazem” value ([2]; OLFα to RETβ mRNA ratio 1:1.5) of the same compound?
**A.** 36.8 ± 2.9%

**Q.** What about the “block of channels by L-cis diltiazem” value ([2]; OLFα to RETβ mRNA ratio 1:3) of the same compound?
**A.** 32.8 ± 1.4%

**Q.** Which “effect on the kinetics, cGMP sensitivity, or maximal current” value (native rod CNG channels) does the source give for Nc1ncnc2c1ncn2[C@@H]1O[C@H](COP(=O)(O)OP(=O)(O)NP(=O)(O)O)[C@@H](O)[C@H]1O [AMP-PNP, adenylylimidodiphosphate] here?
**A.** no effect

**Q.** With O=CN/C=C/c1cc(O)ccc1O [erbstatin] as the compound, how does the “effect on the kinetics, cGMP sensitivity, or maximal current” value (native rod CNG channels) read?
**A.** no effect

**Q.** With O=c1c(-c2ccc(O)cc2)coc2cc(O)cc(O)c12 [genistein] as the compound, how does the “Hill coefficient of genistein inhibition” value ([3]; closed channels) read?
**A.** ~2 and ~1

**Q.** What about the “Hill coefficient of genistein inhibition” value ([3]; open, fully activated channels) of the same compound?
**A.** ~1

**Q.** And the “time constant of genistein inhibition” value ([3]; open, fully activated channels)?
**A.** ~1 s

**Q.** What about the “maximal inhibition of closed channels by saturating genistein” value (“maximal inhibition of closed channels” for short) [4, 8] of the same compound?
**A.** 28 ± 4%

**Q.** What about the “inhibition of fully activated channels by genistein” value (from here on “inhibition … by genistein”) [4, 9] of the same compound?
**A.** 11 ± 4%

**Q.** What about the “genistein inhibition compared with native olfactory channels” value [5] of the same compound?
**A.** inhibited to an even greater extent than were native olfactory channels

**Q.** What about the “maximal inhibition of closed channels” value (native cone CNG channels; [8]) of the same compound?
**A.** 50 ± 3%

**Q.** And the “inhibition … by genistein” value (native cone CNG channels; [9])?
**A.** 37 ± 3%

**Q.** What about the “τ of slowly activating CNG current component after genistein pretreatment” value (native rod CNG channels; closed channels pre-exposed to 100 μM genistein for 1 min, then 2 mM cGMP) of the same compound?
**A.** 8.5 s

**Q.** What about the “maximal inhibition of closed channels” value (native rod CNG channels; [8]) of the same compound?
**A.** 61 ± 8%

**Q.** What about the “inhibition … by genistein” value (native rod CNG channels; [9]) of the same compound?
**A.** 31 ± 4%

**Q.** And the “time constant of genistein inhibition” value (native rod CNG channels; open, fully activated channels)?
**A.** 1.2 s

**Q.** What about the “genistein inhibition of closed channels” value ([6]; closed channels) of the same compound?
**A.** fails to inhibit

**Q.** What about the “genistein inhibition of fully activated channels” value ([6]; fully activated channels) of the same compound?
**A.** fails to inhibit

**Q.** And the “effect of genistein on hybrid channels” value ([2]; closed and fully activated states)?
**A.** no effect

**Q.** What about the “Hill coefficient of genistein inhibition” value ([7]; closed channels) of the same compound?
**A.** ~2

**Q.** And the “inhibition … by genistein” value [7, 9]?
**A.** 67 ± 4%

**Q.** What about the “Hill coefficient of genistein inhibition” value ([7]; open, fully activated channels) of the same compound?
**A.** ~1

**Q.** What about the “time constant of genistein inhibition” value ([7]; open, fully activated channels) of the same compound?
**A.** 9 s

**Q.** And the Ki ([7]; read-out: apparent K i for genistein, closed channels)?
**A.** 4 µM

Reference: article PMC2232887 (The Journal of General Physiology, 2000)
